Results from PubChem BioAssay.
Active and inactive are the calls of the source.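 The calls were made as follows, unless noted: active = inhibition at or above 50% at 10 µM; inactive = inhibition below 50%.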

What was measured:
[1] = inhibitors of TNFa-induced NFkB p65 translocation, primary screen, imaging, HUVEC, MLSMR starter and 10KST1 sets (AID 438;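 active = inhibition above 20% together with a positive visual image hit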;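 also: compound added about 3h40 before a 20 min TNFalpha stimulation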;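 as to inhibition: signal is the nuclear over cytoplasmic p65 intensity ratio per well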); settings: HUVEC TNFa-induced p65 nuclear translocation; cell count: measured here: nuclei count (cytotoxicity indicator), at 2.08 µM; inhibition: at 2 µM, stronger effect = higher value, 0% TNFa-plus-vehicle, 100% no-TNFa wells
[2] = reduction of polyQ htt aggregates in cells – imaging, exon1htt(103Q)mCFP cells, high-content imaging, primary screen (AID 483;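 active = visual image review flags a hit and inhibition of aggregation exceeds 20%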;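 also: compound exposure lasted 3 days before fixation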;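 as to nuclei count: percent of the per-plate median nuclei count of sample wells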); settings: exon1htt(103Q)mCFP cell line, aggregate imaging, at 2 µM; inhibition of aggregation: stronger effect = higher value; nuclei count: measured here: cell count, toxicity
[3] = endothelial E-selectin expression blockers – imaging, HUVEC, immunofluorescence, MLSMR starter and 10KST1 sets, primary screen (AID 487;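 active = visually confirmed hit in the image check and inhibition above 20%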;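 as to inhibition: signal is fraction of cell area covered by stained E-selectin grains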;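 as to nuclei count: 100% = median nuclei count of all wells on the same plate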); settings: HUVEC TNFalpha-induced E-selectin immunofluorescence imaging, at 2 µM; inhibition: stronger effect = higher value; nuclei count: measured here: cell number, toxicity
[4] = target: Voltage-gated potassium channel subunit beta-2 (Rattus norvegicus) (UniProt P62483); assay: inhibitors of rat Kvbeta2 reductase activity – biochemical, NADPH fluorescence, primary screen (AID 622;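 active = fluorescence slope higher than the sample average by over 3 SD, cut at about -0.22 in these data, passing the limit was not always enough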;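 also: slope of raw intensity against log time taken from 70 to 1610 s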); settings: recombinant KvBeta, 4-cyanobenzaldehyde reduction, at 10 µM, stronger effect = higher value
Voltage-gated potassium channel subunit beta-2 (Rattus norvegicus), sequence (P62483 whole entry, looked up): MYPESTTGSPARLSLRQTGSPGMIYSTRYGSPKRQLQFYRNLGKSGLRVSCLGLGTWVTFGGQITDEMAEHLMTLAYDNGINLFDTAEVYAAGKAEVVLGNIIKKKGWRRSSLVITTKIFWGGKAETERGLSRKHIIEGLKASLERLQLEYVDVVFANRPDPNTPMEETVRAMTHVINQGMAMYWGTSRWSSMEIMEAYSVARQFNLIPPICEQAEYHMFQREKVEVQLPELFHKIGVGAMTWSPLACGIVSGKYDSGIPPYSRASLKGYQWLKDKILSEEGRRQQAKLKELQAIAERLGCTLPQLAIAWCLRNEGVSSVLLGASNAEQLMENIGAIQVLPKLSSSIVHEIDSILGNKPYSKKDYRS

[5] = target: Voltage-gated potassium channel subunit beta-2 (Rattus norvegicus) (UniProt P62483); assay: enhancers of rat Kvbeta2 NADPH turnover – biochemical, NADPH fluorescence, primary screen (AID 623;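 active = NADPH fluorescence slope more negative than the mean of all samples by about 3 SD, 99.7% confidence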;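 also: fluorescence intensity change per second fitted from 20 to 320 s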); settings: Recombinant KvBeta, NADPH fluorescence decrease slope, 10 min; at 10 µM; stronger effect = lower value
[6] = target: Muscarinic acetylcholine receptor M4 (Homo sapiens) (UniProt P08173); assay: M4-linked GIRK flux change, two-sided – cell-based, HEK293 M4/GIRK, thallium flux, BTC-AM, M4 allosteric agonist project, primary screen (AID 625;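 active = fluorescence slope after compound addition differing from the mean of all tested samples at 99.7% confidence, mostly higher but some lower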;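 also: thallium influx through GIRK channels coupled to M4 in HEK293 cells with BTC-AM dye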); settings: at 10 µM, actives lie on both sides
Muscarinic acetylcholine receptor M4 (Homo sapiens), sequence (P08173 whole entry, looked up): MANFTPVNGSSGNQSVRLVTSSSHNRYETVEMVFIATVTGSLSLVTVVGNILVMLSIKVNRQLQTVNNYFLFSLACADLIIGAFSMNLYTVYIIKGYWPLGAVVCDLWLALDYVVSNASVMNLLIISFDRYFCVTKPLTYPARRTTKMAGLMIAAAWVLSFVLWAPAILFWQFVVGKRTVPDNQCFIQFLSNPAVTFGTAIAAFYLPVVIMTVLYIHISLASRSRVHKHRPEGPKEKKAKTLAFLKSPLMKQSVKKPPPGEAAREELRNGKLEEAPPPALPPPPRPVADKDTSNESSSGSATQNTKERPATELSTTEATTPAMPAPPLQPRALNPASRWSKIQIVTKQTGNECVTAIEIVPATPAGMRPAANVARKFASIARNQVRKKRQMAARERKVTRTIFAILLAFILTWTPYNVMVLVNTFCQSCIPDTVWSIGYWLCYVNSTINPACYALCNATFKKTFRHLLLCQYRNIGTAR
Method in brief: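 Material: M4/GIRK1/GIRK2 stable HEK293 cell line. Medium: pH 7.3 thallium assay buffer. Dosing: single compound concentration, 10 µM final. Schedule: 1 h dye loading, 2 min kinetic read. Measured by: kinetic fluorescence with BTC-AM dye. Read-out: post-addition slope, 15–24 s, of baseline-normalized fluorescence. Benchmarks: carbachol and DMSO controls.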

[7] = blockers of RIG-like receptor reporter activation – cell-based, Sendai virus stimulus, luciferase, 10K MLSCN set, TLR/RLR signaling modifier project, primary screen (AID 602276); settings: HEK293 RL24 IRF3 luciferase reporter, at 10 µM, stronger effect = higher value;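 also: firefly luciferase from ISG56 promoter only with Renilla not read in this screen; 0% = Sendai virus plus DMSO and 100% = medium plus DMSO without virus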
[8] = TLR3 IRF3 reporter activation blockers – cell-based, poly I:C stimulus, luciferase, 10K MLSCN set, primary screen (AID 602277;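 active = inhibition of the reporter signal at or above 50%; inactive = inhibition below 50%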); settings: HEK293-TLR3 RL24 IRF3 luciferase reporter, at 10 µM, stronger effect = higher value

Compound	cell count [1]	inhibition [1]	inhibition of aggregation [2]	nuclei count [2] [%]	inhibition [3]	nuclei count [3] [%]	fluorescence slope [4]	NADPH fluorescence slope [5]	fluorescence slope [6]	inhibition [7]	inhibition [8]
Cn1c(Cc2ccccc2)nnc1SCC(=O)NC1CCCCC1	327	-2.3% (inactive)	-1% (inactive)	94.8	-136% (inactive)	120	-0.0696 (active)	-3.5e-05 (inactive)	0.0079 (inactive)	16.3% (inactive)	0.751% (inactive)
CCCCCc1c(O)c2ccccc2[nH]c1=O	596	-9.8% (inactive)	-15.9% (inactive)	109	-4.6% (inactive)	87	-0.565 (inactive)	-9.6e-05 (inactive)	0.00337 (inactive)	11.7% (inactive)	13.8% (inactive)
COc1ccc(C2C(C(C)=O)=C(C)N=c3s/c(=C\c4ccc5c(c4)OCO5)c(=O)n32)c(OC)c1 (centres undefined)	340	-19.3% (inactive)	12.7% (inactive)	118	3.3% (inactive)	115	-0.568 (inactive)	-1.5e-05 (inactive)	0.00431 (inactive)	-6% (inactive)	20.7% (inactive)
CN(c1cccc(NS(=O)(=O)c2cccs2)c1)S(C)(=O)=O	427	2.4% (inactive)	-15.2% (inactive)	110	-5% (inactive)	109	-0.446 (inactive)	-2.2e-06 (inactive)	0.00491 (inactive)	21.9% (inactive)	15.4% (inactive)
CCOC(=O)C(C)On1c(SC(C)C(=O)OCC)nc2ccccc2c1=O (centres undefined)	808	-3.9% (inactive)	10.3% (inactive)	103	-57.6% (inactive)	107	-0.582 (inactive)	-5.7e-05 (inactive)	0.0065 (inactive)	20% (inactive)	20% (inactive)
O=c1c2cn[nH]c2nc(SCc2ccc3c(c2)OCCO3)n1-c1ccccc1	488	15.8% (inactive)	4.8% (inactive)	112	-27.1% (inactive)	107	-0.508 (inactive)	1.3e-05 (inactive)	0.0074 (inactive)	7.97% (inactive)	9.23% (inactive)
Cc1cc(C)c2c(N)c(C(=O)N3CCN(c4ncccn4)CC3)sc2n1	663	-9.1% (inactive)	5.1% (inactive)	69.4	-10.2% (inactive)	101	-0.559 (inactive)	-1.8e-05 (inactive)	0.00421 (inactive)	-3.01% (inactive)	-25.1% (inactive)
O=C(Nc1cccc(F)c1)N1CC=C(n2c(=O)[nH]c3ccccc32)CC1	312	5.7% (inactive)	4.5% (inactive)	107	-37.9% (inactive)	83.5	-0.453 (inactive)	-0.000227 (inactive)	0.00517 (inactive)	15% (inactive)	15.5% (inactive)
Cc1n[nH]c(C)c1S(=O)(=O)Nc1ccc2c(c1)OCCO2	328	8.9% (inactive)	29.5% (inactive)	91.5	10.4% (inactive)	84.4	-0.469 (inactive)	4.4e-05 (inactive)	0.0057 (inactive)	26.7% (inactive)	33.7% (inactive)
CC1(c2ccncc2)Nc2ccccc2-c2nc3ccccc3n21 (centres undefined)	394	-13.4% (inactive)	6.2% (inactive)	69.9	-182% (inactive)	122	-0.454 (inactive)	-2.1e-05 (inactive)	0.00581 (inactive)	6.46% (inactive)	-10% (inactive)
Cc1ccc(CNC(=O)C2CCCN(S(=O)(=O)c3cccnc3)C2)cc1 (centres undefined)	313	-3.9% (inactive)	-2.8% (inactive)	89.2	-250% (inactive)	88.5	-0.573 (inactive)	2.7e-05 (inactive)	0.00508 (inactive)	-3.78% (inactive)	-7.01% (inactive)
COc1ccc(Cl)cc1C(=O)n1nc(C)cc1C	346	-3.3% (inactive)	-15% (inactive)	106	-31% (inactive)	118	-0.355 (inactive)	-1.5e-05 (inactive)	0.00581 (inactive)	-16.7% (inactive)	-14.6% (inactive)
Cc1ccc(C)c(SCC(=O)Nc2nnc(-c3ccccc3)o2)c1	395	-16.8% (inactive)	-12.6% (inactive)	99.9	-16.3% (inactive)	124	-0.586 (inactive)	-3.2e-05 (inactive)	0.00772 (inactive)	13.5% (inactive)	19.4% (inactive)
CCOC(=O)CNC(=O)CSc1ncnc2c1cnn2-c1ccccc1	564	-9.2% (inactive)	-10.3% (inactive)	113	-69.6% (inactive)	118	-0.562 (inactive)	3.9e-05 (inactive)	0.00493 (inactive)	7.97% (inactive)	8.26% (inactive)
CCOC(=O)C1=C(C)Nc2ncnn2C1c1ccccc1F (centres undefined)	469	-5.9% (inactive)	-7.1% (inactive)	81.7	-49.3% (inactive)	102	-0.559 (inactive)	-1.9e-05 (inactive)	0.00641 (inactive)	-5.35% (inactive)	-2.56% (inactive)
O=c1c2c3c(sc2nc2sc(C4CC4)nn12)CCCC3	428	-8.3% (inactive)	19.5% (inactive)	80.2	34.4% (inactive)	67.7	-0.602 (inactive)	3.7e-05 (inactive)	0.00546 (inactive)	-18.7% (inactive)	-51.7% (inactive)
Cc1ccc2nc(SC(C)C(=O)N3CCCC3)[nH]c2c1 (centres undefined)	467	0% (inactive)	9.4% (inactive)	75.7	-59.3% (inactive)	112	-0.478 (inactive)	6e-05 (inactive)	0.00661 (inactive)	-21.2% (inactive)	-39.7% (inactive)
CCCCCn1c(=O)[nH]c2cc(C(=O)NCCN3CCOCC3)ccc2c1=O	355	-1% (inactive)	18% (inactive)	104	-15.3% (inactive)	120	-0.323 (inactive)	-3.7e-05 (inactive)	0.00658 (inactive)	5.81% (inactive)	9.94% (inactive)
COc1ccccc1C1c2c(oc3ccc(Cl)cc3c2=O)C(=O)N1c1cc(C)on1 (centres undefined)	345	-5% (inactive)	2.2% (inactive)	103	-13.8% (inactive)	112	-0.555 (inactive)	2.1e-05 (inactive)	0.0044 (inactive)	24.8% (inactive)	16.8% (inactive)
CCc1nnc(NC(=O)OCc2ccccc2)s1	414	8.1% (inactive)	0.2% (inactive)	99.3	-59.3% (inactive)	120	-0.579 (inactive)	-1.5e-05 (inactive)	0.00857 (inactive)	-17.2% (inactive)	-43.4% (inactive)
COC(=O)Cc1c(C)nc2nc(-c3ccccc3)[nH]n2c1=O	615	1.9% (inactive)	18.9% (inactive)	68	-15.7% (inactive)	97.2	-0.474 (inactive)	-9.1e-06 (inactive)	0.00459 (inactive)	0.882% (inactive)	6.76% (inactive)
CN1C(=O)NC(NC(=O)C2CCCCC2)(C(F)(F)F)C1=O (centres undefined)	650	1.4% (inactive)	0.6% (inactive)	97.1	3.3% (inactive)	99.5	-0.579 (inactive)	-2.4e-05 (inactive)	0.0049 (inactive)	17% (inactive)	17.5% (inactive)
Cc1cc(C)c(-c2cc(C(=O)Nc3c(C)n(C)n(-c4ccccc4)c3=O)[nH]n2)c(O)c1	434	1.8% (inactive)	-1.8% (inactive)	111	-51.7% (inactive)	105	-0.585 (inactive)	3.8e-05 (inactive)	0.00571 (inactive)	8.55% (inactive)	101% (active)
CCOc1ccc(-n2c(=O)cc(N3CCN(c4ccccc4)CC3)[nH]c2=O)cc1	542	-4.4% (inactive)	-3.5% (inactive)	87.1	-40.5% (inactive)	108	-0.411 (inactive)	-1.6e-05 (inactive)	0.00553 (inactive)	12.1% (inactive)	11.2% (inactive)
O=C(NCc1ccco1)c1noc2c1CCCCC2	245	1.3% (inactive)	1.9% (inactive)	103	-32.5% (inactive)	117	-0.549 (inactive)	-2.4e-05 (inactive)	0.00608 (inactive)	-4% (inactive)	-51.6% (inactive)
N#CCSCC(=O)Nc1ccc(F)cc1	511	4.1% (inactive)	-5.3% (inactive)	108	10.5% (inactive)	99.2	-0.462 (inactive)	-5.6e-05 (inactive)	0.00474 (inactive)	13.5% (inactive)	26.3% (inactive)
COCCn1c(NCc2ccc(C)cc2)nc2c1c(=O)[nH]c(=O)n2C	848	6.8% (inactive)	29.4% (inactive)	91.9	9.9% (inactive)	110	-0.543 (inactive)	-2.1e-05 (inactive)	0.00577 (inactive)	7.9% (inactive)	13.3% (inactive)
CCn1c(=O)cc(SCC(=O)Nc2cccnc2)c2ccccc21	369	-8.6% (inactive)	4.3% (inactive)	101	-15.9% (inactive)	116	-0.463 (inactive)	2.2e-05 (inactive)	0.00646 (inactive)	2.11% (inactive)	-5.54% (inactive)
COC(=O)c1ccc(CN(c2ccccc2OC)S(=O)(=O)c2cccs2)o1	666	8.1% (inactive)	-4.4% (inactive)	113	44.1% (inactive)	98.6	-0.534 (inactive)	-5.7e-05 (inactive)	0.00695 (inactive)	3.68% (inactive)	7.96% (inactive)
